# Calb FLC = C. albicans growth modulation with fluconazole | C. albicans CaCi-2 (fluconazole-resistant clinical isolate) + fluconazole, Alamar Blue growth, 48 h | growth inhibition, % (test concentration not listed) | hit rate 0.57% among 300,000 | AID 1979;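 active means growth inhibition above about 58% in most replicates, limit read from the data, passing the limit was not always enough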;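 further: all wells also contain fluconazole at 8 µg/ml as a sub-toxic cotreatment; 0% = median of DMSO wells and 100% = median of geldanamycin control wells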
# NLRP3 yeast inh = inhibitors of NALP3 inflammasome in yeast. inhibition, % at 10 µM. hit rate 0.39% among 330,000. AID 2825. Yeast reconstituted NLRP3/ASC/caspase-1, beta-gal luminescence, 24 h;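 active means inhibition of 50% or more; inactive means inhibition below 50%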;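 further: plate controls were induced DMSO wells for no effect and uninduced yeast grown without galactose for full effect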
# ATG4B inh = ATG4B (human) cysteine protease inhibition | Q9Y4P1 | ATG4B cleavage of LC3-PLA2, NBD-HPC fluorescence, 1 h | inhibition, % at 8.33 µM | hit rate 0.51% among 340,000 | AID 504462; in the data active means inhibition above about 40%
# UCH37 DUB inh = blocks the human deubiquitinase UCH37. purified proteasome/UCH37, Ub-AMC cleavage fluorescence. inhibition, % (test concentration not listed). AID 588478. hit rate 0.33% among 330,000. Q9Y5K5;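 active means mean inhibition over replicate wells above about 20%, limit read from the data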;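 further: 0% = compound-free wells with enzyme and 100% = wells lacking proteasome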
#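 Material: human UCH37 enzyme supplied as purified proteasome complex / Amount: 0.15 nM proteasome as dispensed / Buffer or medium: pH 7.4 Tris-HCl (50 mM) with ovalbumin, ATP-MgCl2, DTT / Times: preincubation 30 min, reaction 25 min, room temperature / Technique: AMC fluorescence from Ub-AMC cleavage, excitation 355 nm, emission 460 nm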
# NALP1 inh = blocks the NALP1 inflammasome reconstituted in yeast | S. cerevisiae NALP1/ASC/caspase-1 growth, X-gal OD620, 72 h | inhibition, % at 10 µM | hit rate 0.61% among 280,000 | AID 2071; in the data active means inhibition mostly above about 24%, no sharp cut-off; inactive means mostly below about 32%
# ALR inh = human ALR oxidase inhibition via reduced H2O2; P55789; purified ALR, DTT oxidation, H2O2 HRP-luminol luminescence; inhibition, % (no concentration beside the values); hit rate 3.8% among 290,000;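 active means mean replicate inhibition above about 79%, with every replicate also reaching it, limit read from the data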
# Target sequence (P55789 whole entry, looked up): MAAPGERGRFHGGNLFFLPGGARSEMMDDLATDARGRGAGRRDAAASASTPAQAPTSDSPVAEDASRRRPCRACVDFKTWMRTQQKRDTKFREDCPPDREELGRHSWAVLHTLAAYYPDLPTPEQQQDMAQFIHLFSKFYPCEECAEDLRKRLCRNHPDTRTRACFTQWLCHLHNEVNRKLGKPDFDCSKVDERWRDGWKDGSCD
# NALP3 yeast conf = NALP3 inhibition confirmation in yeast; shares compounds with NLRP3 yeast inh; yeast expressing human NALP3, luminescence; AID 435006; hit rate 81% among 1,300; inhibition, % at 10 µM; in the data active means inhibition above about 48%
# Casp1 ASC ctr = active in yeast caspase-1-ASC counter-screen for NALP3 inhibitors | yeast expressing Caspase-1-ASC, luminescence counter screen | AID 488784 | shares compounds with NLRP3 yeast inh | hit rate 66% among 1,000 | inhibition, % at 10 µM
# NALP3 yeast rt = confirmation retest of NALP3 inhibitors in yeast; shares compounds with NLRP3 yeast inh; inhibition, % at 10 µM; yeast expressing human NALP3, luminescence read-out; AID 488794; hit rate 53% among 1,000
# An asterisk follows results filed as active; · = not tested or not shown. Hits are enriched below; roughly 4.8% of the tested compounds scored in any of these assays. Unless noted, no stated cut-off is given here; in the data, active means inhibition above about 50%; inactive means the rest.
SMILES,Calb FLC,NLRP3 yeast inh,ATG4B inh,UCH37 DUB inh,NALP1 inh,ALR inh,others
COc1ccc(NC(=O)Nc2ccc3nccnc3c2)cc1,-32.9,10.6,-5.2,2.0,6.8,99.8*,
Cn1c(=O)c(C(=O)Nc2ccccn2)c(O)c2ccccc21,-1.8,50.7*,-0.6,0.5,4.6,·,NALP3 yeast conf=63.5*;Casp1 ASC ctr=40.1;NALP3 yeast rt=48.8
CCCc1[nH][nH]c(=O)c1C(c1ccc(Br)cc1)C(C#N)C#N (configuration not stated),17.2,22.3,-6.0,5.4,37.1,94.5*,
CCC(CN(C)C)Oc1cc(NCc2ccccc2)c2ncn(C(C)C)c2c1 (configuration not stated),·,-2.8,0.6,·,·,·,
Cn1c(=O)c(C(=O)NNC(=O)c2ccccc2Cl)c(O)c2ccccc21,-8.4,65.9*,-5.2,-2.4,1.2,·,NALP3 yeast conf=80.2*;Casp1 ASC ctr=53.5*;NALP3 yeast rt=61.4*
C=C1/C(=C\C=C2/CCC[C@]3(C)[C@@H]([C@H](C)CCCC(C)(C)O)CC[C@@H]23)C[C@@H](O)C[C@@H]1O,·,56.8*,·,1.3,2.8,-18.1,NALP3 yeast conf=57.8*;Casp1 ASC ctr=54.9*;NALP3 yeast rt=36.6
COc1ccc(OC)c(C2C(C#N)=C(N)Oc3cc(C)[nH]c(=O)c32)c1 (configuration not stated),-4.9,12.3,-4.2,3.6,18.1,-17.2,
COc1cc(/C=C/C(=O)c2ccc(Cl)s2)cc(OC)c1O,31.5,-1.6,-4.2,-0.5,57.0,67.3,
CN(C)CCON=C(c1ccc(Br)cc1)c1cccnc1,·,·,·,6.2,·,·,
CCc1noc(C)c1C(=O)Nc1nc2c(C)cc(C)cc2s1,8.0,72.1*,7.8,-0.3,·,0.1,NALP3 yeast conf=76.7*;Casp1 ASC ctr=75.1*;NALP3 yeast rt=61.1*
O=C(Nc1ccccc1)c1cc2ccccc2c(=O)s1,-15.2,58.8*,-5.8,5.0,23.1,·,NALP3 yeast conf=10.3
Cc1ccc(-c2c[nH]c(=S)n2-c2ccccc2)cc1,-33.7,61.0*,-5.7,1.6,10.5,70.7,NALP3 yeast conf=35.7;Casp1 ASC ctr=39.0;NALP3 yeast rt=28.9
CCOc1ccccc1N1CCN(C(=O)[C@@H]2CCCN2C2=NS(=O)(=O)c3ccccc32)CC1,·,11.0,-57.1,1.8,·,97.1*,
COc1ccccc1NC(=O)COc1cccnc1[N+](=O)[O-],·,51.2*,3.2,1.5,·,·,NALP3 yeast conf=67.2*;Casp1 ASC ctr=75.2*;NALP3 yeast rt=62.0*
Cc1nnc(SCC(=O)Nc2ccc(O)cc2)c2ccccc12,25.9,5.8,0.1,10.6,13.2,0.4,
O=C(Sc1cccc2cccnc12)c1ccccc1Br,112.0*,65.9*,·,·,29.3,·,NALP3 yeast conf=63.7*
COc1ccc(/C=C/C(=O)c2ccc(Cl)s2)cc1O,-8.9,54.0*,-10.1,1.0,-13.5,49.6,NALP3 yeast conf=70.2*;Casp1 ASC ctr=49.8;NALP3 yeast rt=31.4
NNC(=O)c1c(O)c2cccc3c2n(c1=O)CCC3,0.4,62.1*,1.1,-2.2,14.7,·,NALP3 yeast conf=76.2*;Casp1 ASC ctr=52.2*;NALP3 yeast rt=52.0*
CCCNC(=O)c1cc2c3ccccc3n(C)c2s1,5.3,50.9*,-16.1,-3.2,55.3,99.4*,NALP3 yeast conf=49.8*;Casp1 ASC ctr=34.7;NALP3 yeast rt=25.4
CC(C)CCOc1cccc(OCC(=O)Nc2ccncc2)c1,107.6*,65.9*,8.4,0.6,36.4,·,NALP3 yeast conf=77.6*;Casp1 ASC ctr=86.5*;NALP3 yeast rt=59.5*
Cc1ccc(Nc2cc(C)nn2-c2nc(C)cc(=O)[nH]2)cc1,79.9*,75.5*,-3.2,0.9,8.7,91.8*,NALP3 yeast conf=81.3*;Casp1 ASC ctr=97.2*;NALP3 yeast rt=93.4*
COc1ccccc1C=NNC(=O)NC12CC3CC(CC(C3)C1)C2,·,·,·,4.5,·,·,
COc1cccc(N2CCN(C(=O)c3[nH]c(C)c(C(C)=O)c3C)CC2)c1,0.9,23.5,-8.2,0.5,10.3,54.1,
Cc1ccsc1C=NNC(=O)CCc1c(C)n[nH]c1C,·,·,·,7.9,·,·,
COc1cc(C=NNC(=O)CNC(=O)c2ccccc2)ccc1OC(=O)c1cccs1,·,·,·,3.0,·,·,
COc1ccc(C(NC(=O)c2c(F)c(F)c(F)c(F)c2F)c2ccccc2)cc1 (configuration not stated),0.1,62.7*,-13.7,4.0,21.3,-14.6,NALP3 yeast conf=33.5
CC(Oc1ccccc1)C(=O)Nc1cc(Cl)ccc1-n1cncn1 (configuration not stated),-1.0,56.9*,8.3,4.3,·,·,NALP3 yeast conf=58.7*;Casp1 ASC ctr=52.3*;NALP3 yeast rt=46.0
